Data from ChEMBL document CHEMBL1154436, “Synthesis, pharmacological activity and hydrolytic behavior of ethylenediamine and benzathine conjugates of ibuprofen” (Eur J Med Chem, 2008).

How the values were obtained:
[1] = test system: Rattus norvegicus; experiment: Antiinflammatory activity in Wistar rat assessed as inhibition of carrageenan-induced paw edema at 21.15 mg/kg, po administered 30 mins before carrageenan challenge measured 24 hrs after post drug dose; type: functional
Outline: (§1)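 Wistar rats (150–200 g), four groups of six. Drug given orally, 0.75–1.0 ml of a suspension in 0.5% w/v sodium CMC (stocks 4, 4.23, 5.99 mg/ml), dose molecularly equivalent to ibuprofen 20 mg/kg. Control group received no drug. Carrageenan 1%, 0.1 ml, injected subplantar into the left hind paw 30 min after dosing. Paw volume measured before and after treatment. Inhibition % = [(Vt−V0)control − (Vt−V0)treated]/(Vt−V0)control × 100. One-way ANOVA versus control.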

[2] = Chemical stability assessed as hydrolysis in hydrochloric acid buffer at pH 1.2; type: physicochemical
Outline: (§2)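 Hydrolysis in HCl (pH 1.2) or phosphate (pH 7.4) buffer, 0.05 M total buffer, ionic strength held at 0.5 M with KCl, 37 °C. Released parent drug measured by UV in a chloroform extract. At pH 7.4, sampled at 0.5–10 h. pH 1.2 assay run 2 h. First-order k = 2.303/t·log(a/(a−x)), t in minutes; half-life derived. Mean of three sets.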

[3] = Chemical stability assessed as hydrolysis in phosphate buffer at pH 7.4; type: physicochemical; outline: as §2
[4] = test system: Rattus norvegicus; experiment: Gastrointestinal toxicity in Wistar rat assessed ulcer index at 100 mg/kg, po after 17 hrs; type: organism-based; parameters: dose 100 mg/kg, route oral; conditions: in vivo
Outline: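 Adult Wistar rats (150–200 g), four groups of six, fasted 8 h before dosing. Vehicle control, ibuprofen 100 mg/kg, or conjugate at a dose molecularly equivalent to ibuprofen 100 mg/kg. Killed 17 h after dosing, with food and water ad libitum. Gastric mucosa examined with a 4× binocular magnifier. Lesions classed as large (>2 mm), small (1–2 mm) or punctiform (<1 mm) and scored. Index = treated mean score minus control mean score.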

[5] = test system: Mus musculus; experiment: Analgesic activity in Swiss albino mouse assessed as protection against acetic acid-induced writhing at 21.15 mg/kg, po administered 3 hrs mins before acetic acid challenge relative to control; type: functional
Outline: (§3)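 Mice, four groups of six: vehicle control 5 ml/kg, or test drug as a homogeneous suspension in 0.5% w/v aqueous sodium CMC (stocks 1, 1.05, 1.49 mg/ml), 0.5–0.6 ml orally, doses molecularly equivalent to ibuprofen 20 mg/kg. Acetic acid given i.p. at 1 ml/100 g body weight. Writhings counted over 10 min. Protection % = 100 − (test/control writhings × 100). Mean ± S.E.M.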

[6] = test system: Rattus norvegicus; experiment: Antiinflammatory activity in Wistar rat assessed as inhibition of carrageenan-induced paw edema at 21.15 mg/kg, po administered 30 mins before carrageenan challenge measured 3 hrs after post drug dose; type: functional; outline: as §1
[7] = test system: Rattus norvegicus; experiment: Antiinflammatory activity in Wistar rat assessed as inhibition of carrageenan-induced paw edema at 29.98 mg/kg, po administered 30 mins before carrageenan challenge measured 3 hrs after post drug dose; type: functional; outline: as §1
[8] = test system: Rattus norvegicus; experiment: Antiinflammatory activity in Wistar rat assessed as inhibition of carrageenan-induced paw edema at 29.98 mg/kg, po administered 30 mins before carrageenan challenge measured 24 hrs after post drug dose; type: functional; outline: as §1
[9] = test system: Mus musculus; experiment: Analgesic activity in Swiss albino mouse assessed as protection against acetic acid-induced writhing at 29.98 mg/kg, po administered 3 hrs mins before acetic acid challenge relative to control; type: functional; outline: as §3
[10] = test system: Mus musculus; experiment: Analgesic activity in Swiss albino mouse assessed as protection against acetic acid-induced writhing at 20 mg/kg, po administered 3 hrs mins before acetic acid challenge relative to control; type: functional; outline: as §3
[11] = test system: Rattus norvegicus; experiment: Antiinflammatory activity in Wistar rat assessed as inhibition of carrageenan-induced paw edema at 20 mg/kg, po administered 30 mins before carrageenan challenge measured 24 hrs after post drug dose; type: functional; outline: as §1
[12] = test system: Rattus norvegicus; experiment: Antiinflammatory activity in Wistar rat assessed as inhibition of carrageenan-induced paw edema at 20 mg/kg, po administered 30 mins before carrageenan challenge measured 3 hrs after post drug dose; type: functional; outline: as §1

Stability [2]	half-life [3]	Compound	inhibition in vivo at 21.15 mg/kg [1]	UI [4]	Activity [5]	inhibition in vivo at 21.15 mg/kg [6]	inhibition in vivo at 29.98 mg/kg [7]	inhibition in vivo at 29.98 mg/kg [8]	Activity [9]	Activity [10]	inhibition in vivo at 20 mg/kg [11]	inhibition in vivo at 20 mg/kg [12]
Stable	1.16 h	CC(C)Cc1ccc(C(C)C(=O)NCCNC(=O)C(C)c2ccc(CC(C)C)cc2)cc1 (mixture of isomers)	38%	4.63	29.63%	48%						
Stable	1.38 h	CC(C)Cc1ccc(C(C)C(=O)N(CCN(Cc2ccccc2)C(=O)C(C)c2ccc(CC(C)C)cc2)Cc2ccccc2)cc1 (mixture of isomers)					53.5%	32.4%	35.84%			
		CC(C)Cc1ccc(C(C)C(=O)O)cc1 (stereo not given) [IBUPROFEN]		13.51						23.42%	35.6%	52.1%
